Reference: ChEMBL document CHEMBL5230168, “Design, synthesis, and biological evaluation of new arjunolic acid derivatives as anticancer agents” (RSC Med Chem, 2023)

Experiments:
PANC-1 [1] = test: Cytotoxicity against human PANC-1 cells assessed as inhibition of cell growth incubated for 72 hrs by MTT assay; type: functional, cell-based; conditions: PANC-1, 72 h
In short: (§1)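 Cells seeded per well (HT-29 4500, PANC-1 4000, SK-MEL-28 3200, A375 1200, A549 2500, H2170 and BJ 10 000) and left 24 h. They were then exposed to increasing concentrations for 72 h and incubated 1 h with MTT 0.5 mg mL−1. Formazan was dissolved in DMSO and absorbance read at 550 nm. IC50 from three independent experiments. Final DMSO ≤0.5%.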

HT-29 [2] = test: Cytotoxicity against human HT-29 cells assessed as inhibition of cell growth incubated for 72 hrs by MTT assay; type: functional, cell-based; conditions: HT-29, 72 h; in short: as §1
PANC-1 [3] = test: Potency index, ratio of Arjunolic acid IC50 to test compound IC50 for cytotoxicity against human PANC-1 cells assessed as inhibition of cell growth incubated for 72 hrs by MTT assay; type: functional
In short: (§2)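 Potency index: arjunolic acid IC50 divided by derivative IC50 from the 72 h MTT assay on HT-29 (4500 cells/well) or PANC-1 (4000 cells/well). IC50 from three independent experiments.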

HT-29 [4] = test: Potency index, ratio of Arjunolic acid IC50 to test compound IC50 for cytotoxicity against human HT-29 cells assessed as inhibition of cell growth incubated for 72 hrs by MTT assay; type: functional; in short: as §2
A-375 = test: Cytotoxicity against human A-375 cells assessed as inhibition of cell growth incubated for 72 hrs by MTT assay; type: functional, cell-based; conditions: A-375, 72 h; in short: as §1
SK-MEL-28 = test: Cytotoxicity against human SK-MEL-28 cells assessed as inhibition of cell growth incubated for 72 hrs by MTT assay; type: functional, cell-based; conditions: SK-MEL-28, 72 h; in short: as §1
A549 = test: Cytotoxicity against human A549 cells assessed as inhibition of cell growth incubated for 72 hrs by MTT assay; type: functional, cell-based; conditions: A549, 72 h; in short: as §1
NCI-H2170 = test: Cytotoxicity against human NCI-H2170 cells assessed as inhibition of cell growth incubated for 72 hrs by MTT assay; type: functional, cell-based; conditions: NCI-H2170, 72 h; in short: as §1
[5] = Cytotoxicity against human BJ cells assessed as inhibition of cell growth incubated for 72 hrs by MTT assay; type: toxicity, cell-based; in short: as §1
[6] = Selectivity index, ratio of IC50 for cytotoxicity against human BJ cells to IC50 for cytotoxicity against human PANC-1; type: toxicity, cell-based; conditions: BJ cells and PANC-1 cells, read-out: Ratio IC50
In short: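 Selectivity index: BJ fibroblast IC50 over PANC-1 IC50, both from the 72 h MTT assay with 24 h pre-seeding (10 000 and 4000 cells/well). IC50 from three independent experiments.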

Row | Structure (SMILES) | IC50 (PANC-1 [1]) [µM] | IC50 (HT-29 [2]) [µM] | further results
1 | COC(=O)[C@]12CCC(C)(C)C[C@H]1C1=CC[C@@H]3[C@@]4(C)C[C@@H](O)OC[C@](C)(C=O)[C@@H]4CC[C@@]3(C)[C@]1(C)CC2 | 6.7 | 5.59 | 
2 | CC(=O)OC[C@@]1(C)[C@@H]2CC[C@]3(C)[C@H](CC=C4[C@@H]5CC(C)(C)CC[C@]5(C(N)=O)CC[C@]43C)[C@@]2(C)C[C@@H](OC(C)=O)[C@@H]1OC(C)=O | 3.63 | 19.3 | Ratio IC50 (PANC-1 [3]): 15
3 | CCNC(=O)[C@]12CCC(C)(C)C[C@H]1C1=CC[C@@H]3[C@@]4(C)C[C@@H](O)[C@H](O)[C@@](C)(CO)[C@@H]4CC[C@@]3(C)[C@]1(C)CC2 | 27.6 | 25.5 | 
4 | CCNC(=O)[C@]12CCC(C)(C)C[C@H]1C1=CC[C@@H]3[C@@]4(C)C(C=O)=C[C@@](C)(CO)[C@@H]4CC[C@@]3(C)[C@]1(C)CC2 | 4.15 | 3.43 | 
5 | CCOC(=O)[C@]12CCC(C)(C)C[C@H]1C1=CC[C@@H]3[C@@]4(C)C[C@@H](O)[C@H](O)[C@@](C)(CO)[C@@H]4CC[C@@]3(C)[C@]1(C)CC2 | 20.2 | 11.6 | Ratio IC50 (PANC-1 [3]): 2.7; Ratio IC50 (HT-29 [4]): 3.1
6 | CC1(C)CC[C@]2(C(N)=O)CC[C@]3(C)C(=CC[C@@H]4[C@@]5(C)C[C@@H](O)[C@H](O)[C@@](C)(CO)[C@@H]5CC[C@]43C)[C@@H]2C1 | > 30 | > 30 | 
7 | CC(=O)OC[C@@]1(C)[C@@H]2CC[C@]3(C)[C@H](CC=C4[C@@H]5CC(C)(C)CC[C@]5(C(=O)O)CC[C@]43C)[C@@]2(C)C[C@@H](OC(C)=O)[C@@H]1OC(C)=O | 14.9 | 12.4 | 
8 | COC(=O)[C@]12CCC(C)(C)C[C@H]1C1=CC[C@@H]3[C@@]4(C)C(C=O)=C[C@@](C)(CO)[C@@H]4CC[C@@]3(C)[C@]1(C)CC2 | 0.82 | 0.87 | IC50 (A-375): 0.85 µM; IC50 (SK-MEL-28): 0.85 µM; IC50 (A549): 1.22 µM; IC50 (NCI-H2170): 2.11 µM
9 | CCCCOC(=O)[C@]12CCC(C)(C)C[C@H]1C1=CC[C@@H]3[C@@]4(C)C(C=O)=C[C@@](C)(CO)[C@@H]4CC[C@@]3(C)[C@]1(C)CC2 | 0.43 | 0.55 | IC50 (A-375): 0.55 µM; IC50 (SK-MEL-28): 0.45 µM; IC50 (A549): 0.58 µM; IC50 (NCI-H2170): 1.3 µM; IC50 at 72 h [5]: 2.79 µM; selectivity ratio [6]: 6.5
10 | CCNC(=O)[C@]12CCC(C)(C)C[C@H]1C1=CC[C@@H]3[C@@]4(C)C[C@@H](O)OC[C@](C)(C=O)[C@@H]4CC[C@@]3(C)[C@]1(C)CC2 | 22 |  | 
11 | CCCCOC(=O)[C@]12CCC(C)(C)C[C@H]1C1=CC[C@@H]3[C@@]4(C)C[C@@H](O)[C@H](O)[C@@](C)(CO)[C@@H]4CC[C@@]3(C)[C@]1(C)CC2 | 20.2 | 13.7 | Ratio IC50 (PANC-1 [3]): 2.7; Ratio IC50 (HT-29 [4]): 2.7
12 | CNC(=O)[C@]12CCC(C)(C)C[C@H]1C1=CC[C@@H]3[C@@]4(C)C(C=O)=C[C@@](C)(CO)[C@@H]4CC[C@@]3(C)[C@]1(C)CC2 | 2.38 | 7.41 | 
13 | CNC(=O)[C@]12CCC(C)(C)C[C@H]1C1=CC[C@@H]3[C@@]4(C)C[C@@H](OC(C)=O)[C@H](OC(C)=O)[C@@](C)(COC(C)=O)[C@@H]4CC[C@@]3(C)[C@]1(C)CC2 | 0.93 | 16.5 | Ratio IC50 (PANC-1 [3]): 60
14 | CC1(C)CC[C@]2(C(N)=O)CC[C@]3(C)C(=CC[C@@H]4[C@@]5(C)C[C@@H](O)OC[C@](C)(C=O)[C@@H]5CC[C@]43C)[C@@H]2C1 | 29.3 |  | 
15 | CCCCOC(=O)[C@]12CCC(C)(C)C[C@H]1C1=CC[C@@H]3[C@@]4(C)C[C@@H](O)OC[C@](C)(C=O)[C@@H]4CC[C@@]3(C)[C@]1(C)CC2 | 4.58 | 4.46 | 
16 | C=CCOC(=O)[C@]12CCC(C)(C)C[C@H]1C1=CC[C@@H]3[C@@]4(C)C(C=O)=C[C@@](C)(CO)[C@@H]4CC[C@@]3(C)[C@]1(C)CC2 | 0.84 | 0.55 | IC50 (A-375): 0.59 µM; IC50 (SK-MEL-28): 0.53 µM; IC50 (A549): 0.82 µM; IC50 (NCI-H2170): 1.51 µM
17 | CCNC(=O)[C@]12CCC(C)(C)C[C@H]1C1=CC[C@@H]3[C@@]4(C)C[C@@H](OC(C)=O)[C@H](OC(C)=O)[C@@](C)(COC(C)=O)[C@@H]4CC[C@@]3(C)[C@]1(C)CC2 | 0.63 | 1.17 | Ratio IC50 (PANC-1 [3]): 89
18 | COC(=O)[C@]12CCC(C)(C)C[C@H]1C1=CC[C@@H]3[C@@]4(C)C[C@@H](O)[C@H](O)[C@@](C)(CO)[C@@H]4CC[C@@]3(C)[C@]1(C)CC2 | 19.7 | 16.7 | Ratio IC50 (PANC-1 [3]): 2.7; Ratio IC50 (HT-29 [4]): 2.2
19 | C=CCOC(=O)[C@]12CCC(C)(C)C[C@H]1C1=CC[C@@H]3[C@@]4(C)C[C@@H](O)[C@H](O)[C@@](C)(CO)[C@@H]4CC[C@@]3(C)[C@]1(C)CC2 | 18.9 | 12.8 | Ratio IC50 (PANC-1 [3]): 3; Ratio IC50 (HT-29 [4]): 2.8
20 | CC1(C)CC[C@]2(C(=O)O)CC[C@]3(C)C(=CC[C@@H]4[C@@]5(C)C[C@@H](O)[C@H](O)[C@@](C)(CO)[C@@H]5CC[C@]43C)[C@@H]2C1 [ARJUNOLIC ACID] | 56.3 | 36.4 | 
21 | CC1(C)CC[C@]2(C(N)=O)CC[C@]3(C)C(=CC[C@@H]4[C@@]5(C)C(C=O)=C[C@@](C)(CO)[C@@H]5CC[C@]43C)[C@@H]2C1 | 3.74 | 5.81 | 
22 | CC1(C)CC[C@]2(C(=O)O)CC[C@]3(C)C(=CC[C@@H]4[C@@]5(C)C[C@@H](O)OC[C@](C)(C=O)[C@@H]5CC[C@]43C)[C@@H]2C1 | > 30 | > 30 | 
23 | C=CCOC(=O)[C@]12CCC(C)(C)C[C@H]1C1=CC[C@@H]3[C@@]4(C)C[C@@H](O)OC[C@](C)(C=O)[C@@H]4CC[C@@]3(C)[C@]1(C)CC2 | 4.92 | 4.38 | 
24 | CNC(=O)[C@]12CCC(C)(C)C[C@H]1C1=CC[C@@H]3[C@@]4(C)C[C@@H](O)OC[C@](C)(C=O)[C@@H]4CC[C@@]3(C)[C@]1(C)CC2 | 16.6 | 25.9 | 
25 | CNC(=O)[C@]12CCC(C)(C)C[C@H]1C1=CC[C@@H]3[C@@]4(C)C[C@@H](O)[C@H](O)[C@@](C)(CO)[C@@H]4CC[C@@]3(C)[C@]1(C)CC2 | > 30 | > 30 | 
26 | CC1(C)CC[C@]2(C(=O)O)CC[C@]3(C)C(=CC[C@@H]4[C@@]5(C)C(C=O)=C[C@@](C)(CO)[C@@H]5CC[C@]43C)[C@@H]2C1 | 5.27 | 5.73 | 
27 | CCOC(=O)[C@]12CCC(C)(C)C[C@H]1C1=CC[C@@H]3[C@@]4(C)C[C@@H](O)OC[C@](C)(C=O)[C@@H]4CC[C@@]3(C)[C@]1(C)CC2 | 7.14 | 6.7 | 
